The source of these data is ChEMBL document CHEMBL2331438, “An efficient domino reaction in ionic liquid: synthesis and biological evaluation of some pyrano- and thiopyrano-fused heterocycles” (2013).

One experiment has as its system Bacillus subtilis. As to the kind of experiment: Antibacterial activity against Bacillus subtilis MTCC 441 after 24 hrs by broth microdilution method. The format is functional. As to conditions: MTCC 441, 24 h.
The subject of another experiment is Aspergillus fumigatus. As to the kind of experiment: Antifungal activity against Aspergillus fumigatus MTCC 3008 after 48 hrs by broth microdilution method. In kind it is functional.
For another experiment, the system named is Streptococcus pneumoniae. As to the kind of experiment: Antibacterial activity against Streptococcus pneumoniae MTCC 1936 after 24 hrs by broth microdilution method. The format is functional. To be noted: MTCC 1936, 24 h.
Experiment [1] relates to Mycobacterium tuberculosis. In words: Antimycobacterial activity against Mycobacterium tuberculosis H37Rv at 250 ug/ml. In kind it is functional. Put shortly:
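M. tuberculosis H37Rv tested on L.J. (Löwenstein–Jensen) medium.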

The next experiment has as its system Clostridium tetani. In words: Antibacterial activity against Clostridium tetani MTCC 449 after 24 hrs by broth microdilution method. To be noted: MTCC 449, 24 h. The format is functional.
The test system of a further experiment is Salmonella typhi. As to the kind of experiment: Antibacterial activity against Salmonella typhi MTCC 98 after 24 hrs by broth microdilution method. The format is functional, Salmonella enterica subsp. enterica serovar Typhi. As to conditions: Salmonella enterica, MTCC 98, 24 h.
In the next experiment the test system is Vibrio cholerae. In words: Antibacterial activity against Vibrio cholerae MTCC 3906 after 24 hrs by broth microdilution method. In kind it is functional. As to conditions: MTCC 3906, 24 h.
The nature of experiment [2]: Antioxidant activity assessed as ascorbic acid equivalent ferric ion reducing activity per 100 gram at 200 ug/ml by FRAP assay. In kind it is functional.
A further experiment concerns Candida albicans. In words: Antifungal activity against Candida albicans MTCC 227 after 48 hrs by broth microdilution method. The format is functional.
The subject of the next experiment is Escherichia coli. As to the kind of experiment: Antibacterial activity against Escherichia coli MTCC 443 after 24 hrs by broth microdilution method. In kind it is functional. As to conditions: MTCC 443, 24 h.

≈ marks a conversion by molar mass, not a printed value.

On to `Cc1cc(=O)oc2c3c(ccc12)OC[C@H]1[C@@H]3c2c(-c3ccccc3)nn(-c3ccccc3)c2OC1(C)C`, for which the MIC against Bacillus subtilis was 200 µg/mL (≈ 408 µM); with Aspergillus fumigatus (MTCC 3008, 48 h), > 1000 µg/mL; in the experiment with Streptococcus pneumoniae it was 125 µg/mL (≈ 255 µM); against Clostridium tetani it was 100 µg/mL (≈ 204 µM); in the experiment with Salmonella typhi, 100 µg/mL (≈ 204 µM); with Vibrio cholerae, 125 µg/mL (≈ 255 µM). In addition, the MIC in the experiment with Candida albicans (MTCC 227, 48 h) turned out to be 1000 µg/mL (≈ 2040 µM); against Escherichia coli, 125 µg/mL (≈ 255 µM). In addition, testing at 250 µg/mL in [1] gave an inhibition of 80%. The Activity in experiment [2] was 160 mmol.
`Cc1nn(-c2cccc(Cl)c2)c2c1[C@@H]1c3cc4ccccc4nc3SC[C@@H]1CO2`: the minimal inhibitory concentration (MIC) was determined as 200 µg/mL (≈ 476 µM) against Bacillus subtilis; 1000 µg/mL (≈ 2380 µM) against Aspergillus fumigatus (MTCC 3008, 48 h); 250 µg/mL (≈ 595 µM) with Streptococcus pneumoniae; 125 µg/mL (≈ 298 µM) with Clostridium tetani; 100 µg/mL (≈ 238 µM) with Salmonella typhi; 200 µg/mL (≈ 476 µM) with Vibrio cholerae. Moreover, the minimum inhibitory concentration (MIC) in the experiment with Candida albicans (MTCC 227, 48 h) is > 1000 µg/mL; against Escherichia coli it was 62.5 µg/mL (≈ 149 µM). The molecule further had an inhibition at 250 µg/mL in [1] of 61%. Further, the Activity in [2] was 128 mmol.
With `Cc1nn(-c2ccccc2)c2c1[C@@H]1c3c(ccc4c(C)cc(=O)oc34)OC[C@@H]1C(C)(C)O2`, the minimal inhibitory concentration (MIC) was 200 µg/mL (≈ 467 µM) in the experiment on Bacillus subtilis; 200 µg/mL (≈ 467 µM) in the experiment with Aspergillus fumigatus (MTCC 3008, 48 h); 200 µg/mL (≈ 467 µM) in the experiment on Streptococcus pneumoniae; 500 µg/mL (≈ 1170 µM) in the experiment with Clostridium tetani; 250 µg/mL (≈ 583 µM) against Salmonella typhi; 250 µg/mL (≈ 583 µM) against Vibrio cholerae. Further, the MIC with Candida albicans (MTCC 227, 48 h) turned out to be 1000 µg/mL (≈ 2330 µM); against Escherichia coli, 250 µg/mL (≈ 583 µM). Besides, at 250 µg/mL the inhibition in experiment [1] was 65%. The Activity in [2] turned out to be 146 mmol.
On to `Cc1nn(-c2ccccc2Cl)c2c1[C@@H]1c3cc4cccc(C)c4nc3SC[C@@H]1CO2`, for which the minimum inhibitory concentration (MIC) worked out at 125 µg/mL (≈ 288 µM) against Bacillus subtilis; 250 µg/mL (≈ 576 µM) against Aspergillus fumigatus (MTCC 3008, 48 h); 100 µg/mL (≈ 230 µM) against Streptococcus pneumoniae; 125 µg/mL (≈ 288 µM) in the experiment with Clostridium tetani; 250 µg/mL (≈ 576 µM) against Salmonella typhi; 200 µg/mL (≈ 461 µM) against Vibrio cholerae. Further, the MIC against Candida albicans (MTCC 227, 48 h) came to 500 µg/mL (≈ 1150 µM); against Escherichia coli, 250 µg/mL (≈ 576 µM). The inhibition at 250 µg/mL in experiment [1] was found to be 29%. Moreover, the Activity in experiment [2] was determined as 147 mmol.
Regarding `Cc1ccc(-n2nc(C)c3c2OC[C@H]2CSc4nc5ccccc5cc4[C@@H]32)cc1`, the minimal inhibitory concentration (MIC) was found to be 200 µg/mL (≈ 501 µM) with Bacillus subtilis; 1000 µg/mL (≈ 2500 µM) in the experiment on Aspergillus fumigatus (MTCC 3008, 48 h); 62.5 µg/mL (≈ 156 µM) against Streptococcus pneumoniae; 200 µg/mL (≈ 501 µM) in the experiment with Clostridium tetani; 125 µg/mL (≈ 313 µM) in the experiment with Salmonella typhi; 200 µg/mL (≈ 501 µM) against Vibrio cholerae. The minimal inhibitory concentration (MIC) was found to be 1000 µg/mL (≈ 2500 µM) in the experiment on Candida albicans (MTCC 227, 48 h) and 125 µg/mL (≈ 313 µM) against Escherichia coli. In experiment [1], this molecule yielded an inhibition at 250 µg/mL of 33%. The Activity in experiment [2] is 121 mmol.
Consider NYSTATIN, for which the minimal inhibitory concentration (MIC) with Aspergillus fumigatus and against Candida albicans was 100 µg/mL throughout.
As to `COC1=CC(=O)C[C@@H](C)[C@]12Oc1c(Cl)c(OC)cc(OC)c1C2=O` [GRISEOFULVIN], the MIC came out at 100 µg/mL (≈ 283 µM) in the experiment with Aspergillus fumigatus (MTCC 3008, 48 h) and 500 µg/mL (≈ 1420 µM) against Candida albicans (MTCC 227, 48 h).
Turning to `O=C(N[C@H](CO)[C@H](O)c1ccc([N+](=O)[O-])cc1)C(Cl)Cl` [CHLORAMPHENICOL], the MIC against Bacillus subtilis, in the experiment with Streptococcus pneumoniae, against Clostridium tetani, against Salmonella typhi, against Vibrio cholerae and against Escherichia coli was 50 µg/mL (≈ 155 µM) throughout.
As to `Cc1nn(-c2cc(Cl)ccc2Cl)c2c1[C@@H]1c3c(ccc4c(C)cc(=O)oc34)OC[C@@H]1C(C)(C)O2`, the minimum inhibitory concentration (MIC) against Bacillus subtilis worked out at 100 µg/mL (≈ 201 µM); with Aspergillus fumigatus (MTCC 3008, 48 h), 500 µg/mL (≈ 1010 µM); in the experiment with Streptococcus pneumoniae it was 100 µg/mL (≈ 201 µM); in the experiment with Candida albicans (MTCC 227, 48 h), 500 µg/mL (≈ 1010 µM); in the experiment on Escherichia coli it was 100 µg/mL (≈ 201 µM). The Activity in experiment [2] is 187 mmol.
`Cc1nn(-c2cc(Cl)ccc2Cl)c2c1[C@@H]1c3cc4ccccc4nc3SC[C@@H]1CO2`: the minimal inhibitory concentration (MIC) is 100 µg/mL (≈ 220 µM) against Bacillus subtilis; > 1000 µg/mL against Aspergillus fumigatus (MTCC 3008, 48 h); 200 µg/mL (≈ 440 µM) in the experiment on Streptococcus pneumoniae; 500 µg/mL (≈ 1100 µM) in the experiment with Candida albicans (MTCC 227, 48 h); 250 µg/mL (≈ 550 µM) with Escherichia coli. In addition, the Activity in experiment [2] came to 158 mmol.
For the molecule `O=C(O)c1cn(C2CC2)c2cc(N3CCNCC3)c(F)cc2c1=O` [CIPROFLOXACIN], the MIC against Streptococcus pneumoniae was 50 µg/mL (≈ 151 µM); against Salmonella typhi it was 25 µg/mL (≈ 75.4 µM); with Vibrio cholerae, 25 µg/mL (≈ 75.4 µM); against Escherichia coli, 25 µg/mL (≈ 75.4 µM).
On to `CC1(C)S[C@@H]2[C@H](NC(=O)[C@H](N)c3ccccc3)C(=O)N2[C@H]1C(=O)O` [AMPICILLIN], for which the MIC was determined as 250 µg/mL (≈ 715 µM) in the experiment with Bacillus subtilis; 100 µg/mL (≈ 286 µM) with Streptococcus pneumoniae; 250 µg/mL (≈ 715 µM) with Clostridium tetani; 100 µg/mL (≈ 286 µM) against Salmonella typhi; 100 µg/mL (≈ 286 µM) in the experiment on Vibrio cholerae; 100 µg/mL (≈ 286 µM) against Escherichia coli.
